# Data reported in ChEMBL document CHEMBL1799942, “Design, synthesis and antifungal activities of novel 1,2,4-triazole derivatives” (2011).
# Legend:
# Type in all cases: functional
# Candida albicans = experiment: Antifungal activity against Candida albicans ATCC Y0109 after 24 hrs by micro-broth dilution method; settings: ATCC Y0109, 24 h
# Outline: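 Micro-broth dilution per NCCLS M27-A2 on the quality-control standard strain ATCC Y0109, included in each assay. Compounds were dissolved in DMSO, serially diluted in growth medium, inoculated and incubated at 35 °C, with growth read at 24 h. MIC80 is the first well showing roughly 80% growth reduction versus the drug-free well.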
# Candida parapsilosis = experiment: Antifungal activity against Candida parapsilosis ATCC 0306392 by micro-broth dilution method; settings: Lodderomyces parapsilosis
# Outline: (§1)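 Micro-broth dilution per NCCLS M27-A2. The C. parapsilosis strain is the ATCC 0306392 quality-control standard tested in each assay; the C. tropicalis strain is a clinical isolate. Compounds were in DMSO, serially diluted in growth medium, inoculated and incubated at 35 °C. MIC80 is the first well with about 80% growth reduction relative to the drug-free well.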
# Candida tropicalis = experiment: Antifungal activity against Candida tropicalis by micro-broth dilution method; outline: as §1
# Cryptococcus neoformans = experiment: Antifungal activity against Cryptococcus neoformans ATCC BLS108 after 72 hrs by micro-broth dilution method; settings: ATCC BLS108, 72 h
# Outline: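 NCCLS M27-A2 microdilution on the ATCC BLS108 quality-control strain, tested in every assay. Compounds were taken up in DMSO, serially diluted in growth medium, inoculated and incubated at 35 °C. Growth was scored at 72 h. MIC80 is the first well with about 80% lower growth than the drug-free control well.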
# Aspergillus fumigatus = experiment: Antifungal activity against Aspergillus fumigatus after 7 days by micro-broth dilution method; settings: 168 h
# Outline: (§2)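 Broth microdilution following the NCCLS yeast reference method (M27-A2), run on clinical isolates of filamentous fungi. Compounds were dissolved in DMSO, serially diluted in growth medium, inoculated and incubated at 35 °C. Growth was read at 7 days. MIC80 is the first well with about 80% less growth than the drug-free well.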
# Trichophyton rubrum = experiment: Antifungal activity against Trichophyton rubrum after 7 days by micro-broth dilution method; settings: 168 h; outline: as §2
# [1] = Antifungal activity against Fonsecaea compacta by micro-broth dilution method; outline: as §2
# Nannizzia gypsea = experiment: Antifungal activity against Microsporum gypseum after 7 days by micro-broth dilution method; settings: 168 h; outline: as §2
smiles,measurement,setting,value
O=C(Nc1ccc(N2CCN(CC(O)(Cn3cncn3)c3ccc(F)cc3F)CC2)c(F)c1)C(F)(F)Cl (racemic),MIC80,Candida albicans,64 µg/mL
same,MIC80,Candida parapsilosis,0.0039 µg/mL
same,MIC80,Candida tropicalis,0.0039 µg/mL
same,MIC80,Cryptococcus neoformans,0.0156 µg/mL
same,MIC80,Aspergillus fumigatus,1 µg/mL
same,MIC80,Trichophyton rubrum,0.0039 µg/mL
same,MIC80,[1],0.0156 µg/mL
same,MIC80,Nannizzia gypsea,0.0039 µg/mL
O=C(Nc1ccc(N2CCN(CC(O)(Cn3cncn3)c3ccc(F)cc3F)CC2)c(F)c1)C(F)(F)F (racemic),MIC80,Candida albicans,0.0156 µg/mL
same,MIC80,Candida parapsilosis,0.0039 µg/mL
same,MIC80,Candida tropicalis,0.0039 µg/mL
same,MIC80,Cryptococcus neoformans,0.0625 µg/mL
same,MIC80,Aspergillus fumigatus,1 µg/mL
same,MIC80,Trichophyton rubrum,0.0156 µg/mL
same,MIC80,[1],0.25 µg/mL
same,MIC80,Nannizzia gypsea,> 64 µg/mL
CCC(=O)Nc1ccc(N2CCN(CC(O)(Cn3cncn3)c3ccc(F)cc3F)CC2)c(F)c1 (racemic),MIC80,Candida albicans,0.0625 µg/mL
same,MIC80,Candida parapsilosis,0.0625 µg/mL
same,MIC80,Candida tropicalis,0.0625 µg/mL
same,MIC80,Cryptococcus neoformans,1 µg/mL
same,MIC80,Aspergillus fumigatus,4 µg/mL
same,MIC80,Trichophyton rubrum,0.0625 µg/mL
same,MIC80,[1],1 µg/mL
same,MIC80,Nannizzia gypsea,0.25 µg/mL
CCCC(=O)Nc1ccc(N2CCN(CC(O)(Cn3cncn3)c3ccc(F)cc3F)CC2)c(F)c1 (racemic),MIC80,Candida albicans,0.0156 µg/mL
same,MIC80,Candida parapsilosis,0.0156 µg/mL
same,MIC80,Candida tropicalis,0.0156 µg/mL
same,MIC80,Cryptococcus neoformans,0.25 µg/mL
same,MIC80,Aspergillus fumigatus,1 µg/mL
same,MIC80,Trichophyton rubrum,0.0156 µg/mL
same,MIC80,[1],0.25 µg/mL
same,MIC80,Nannizzia gypsea,0.0156 µg/mL
CC(C)C(=O)Nc1ccc(N2CCN(CC(O)(Cn3cncn3)c3ccc(F)cc3F)CC2)c(F)c1 (racemic),MIC80,Candida albicans,0.0625 µg/mL
same,MIC80,Candida parapsilosis,0.25 µg/mL
same,MIC80,Candida tropicalis,4 µg/mL
same,MIC80,Cryptococcus neoformans,16 µg/mL
same,MIC80,Aspergillus fumigatus,> 64 µg/mL
same,MIC80,Trichophyton rubrum,0.0625 µg/mL
same,MIC80,[1],1 µg/mL
same,MIC80,Nannizzia gypsea,0.0625 µg/mL
O=C(CCl)Nc1ccc(N2CCN(CC(O)(Cn3cncn3)c3ccc(F)cc3F)CC2)cc1 (racemic),MIC80,Candida albicans,0.0039 µg/mL
same,MIC80,Candida parapsilosis,0.0156 µg/mL
same,MIC80,Candida tropicalis,0.0156 µg/mL
same,MIC80,Cryptococcus neoformans,0.25 µg/mL
same,MIC80,Aspergillus fumigatus,4 µg/mL
same,MIC80,Trichophyton rubrum,0.0625 µg/mL
same,MIC80,[1],0.0625 µg/mL
same,MIC80,Nannizzia gypsea,0.0625 µg/mL
O=C(Nc1ccc(N2CCN(CC(O)(Cn3cncn3)c3ccc(F)cc3F)CC2)cc1)C(F)(F)Cl (racemic),MIC80,Candida albicans,0.00097 µg/mL
same,MIC80,Candida parapsilosis,0.0039 µg/mL
same,MIC80,Candida tropicalis,0.0039 µg/mL
same,MIC80,Cryptococcus neoformans,0.0625 µg/mL
same,MIC80,Aspergillus fumigatus,1 µg/mL
same,MIC80,Trichophyton rubrum,0.0156 µg/mL
same,MIC80,[1],0.0625 µg/mL
same,MIC80,Nannizzia gypsea,0.0039 µg/mL
O=C(Nc1ccc(N2CCN(CC(O)(Cn3cncn3)c3ccc(F)cc3F)CC2)cc1)C(F)(F)F (racemic),MIC80,Candida albicans,0.00097 µg/mL
same,MIC80,Candida parapsilosis,0.0039 µg/mL
same,MIC80,Candida tropicalis,0.00097 µg/mL
same,MIC80,Cryptococcus neoformans,0.0156 µg/mL
same,MIC80,Aspergillus fumigatus,1 µg/mL
same,MIC80,Trichophyton rubrum,0.0156 µg/mL
same,MIC80,[1],0.0156 µg/mL
same,MIC80,Nannizzia gypsea,0.0039 µg/mL
CCC(=O)Nc1ccc(N2CCN(CC(O)(Cn3cncn3)c3ccc(F)cc3F)CC2)cc1 (racemic),MIC80,Candida albicans,0.0156 µg/mL
same,MIC80,Candida parapsilosis,0.0156 µg/mL
same,MIC80,Candida tropicalis,0.0156 µg/mL
same,MIC80,Cryptococcus neoformans,1 µg/mL
same,MIC80,Aspergillus fumigatus,4 µg/mL
same,MIC80,Trichophyton rubrum,0.0625 µg/mL
same,MIC80,[1],0.25 µg/mL
same,MIC80,Nannizzia gypsea,0.25 µg/mL
CCCC(=O)Nc1ccc(N2CCN(CC(O)(Cn3cncn3)c3ccc(F)cc3F)CC2)cc1 (racemic),MIC80,Candida albicans,0.00097 µg/mL
same,MIC80,Candida parapsilosis,0.0156 µg/mL
same,MIC80,Candida tropicalis,0.0625 µg/mL
same,MIC80,Cryptococcus neoformans,0.25 µg/mL
same,MIC80,Aspergillus fumigatus,4 µg/mL
same,MIC80,Trichophyton rubrum,0.0625 µg/mL
same,MIC80,[1],0.25 µg/mL
same,MIC80,Nannizzia gypsea,0.0625 µg/mL
CC(C)C(=O)Nc1ccc(N2CCN(CC(O)(Cn3cncn3)c3ccc(F)cc3F)CC2)cc1 (racemic),MIC80,Candida albicans,0.0039 µg/mL
same,MIC80,Candida parapsilosis,0.0156 µg/mL
same,MIC80,Candida tropicalis,0.0156 µg/mL
same,MIC80,Cryptococcus neoformans,1 µg/mL
same,MIC80,Aspergillus fumigatus,4 µg/mL
same,MIC80,Trichophyton rubrum,0.25 µg/mL
same,MIC80,[1],0.25 µg/mL
same,MIC80,Nannizzia gypsea,0.0625 µg/mL
CCCCC(=O)Nc1ccc(N2CCN(CC(O)(Cn3cncn3)c3ccc(F)cc3F)CC2)cc1 (racemic),MIC80,Candida albicans,0.0156 µg/mL
same,MIC80,Candida parapsilosis,0.0625 µg/mL
same,MIC80,Candida tropicalis,0.0625 µg/mL
same,MIC80,Cryptococcus neoformans,0.25 µg/mL
same,MIC80,Aspergillus fumigatus,1 µg/mL
same,MIC80,Trichophyton rubrum,0.0625 µg/mL
same,MIC80,[1],0.25 µg/mL
same,MIC80,Nannizzia gypsea,0.25 µg/mL
CCCCCC(=O)Nc1ccc(N2CCN(CC(O)(Cn3cncn3)c3ccc(F)cc3F)CC2)cc1 (racemic),MIC80,Candida albicans,0.0156 µg/mL
same,MIC80,Candida parapsilosis,0.25 µg/mL
same,MIC80,Candida tropicalis,0.25 µg/mL
same,MIC80,Cryptococcus neoformans,1 µg/mL
same,MIC80,Aspergillus fumigatus,> 64 µg/mL
same,MIC80,Trichophyton rubrum,0.0625 µg/mL
same,MIC80,[1],1 µg/mL
same,MIC80,Nannizzia gypsea,0.0625 µg/mL
CC(C)(C)C(=O)Nc1ccc(N2CCN(CC(O)(Cn3cncn3)c3ccc(F)cc3F)CC2)cc1 (racemic),MIC80,Candida albicans,0.0156 µg/mL
same,MIC80,Candida parapsilosis,0.0156 µg/mL
same,MIC80,Candida tropicalis,0.0156 µg/mL
same,MIC80,Cryptococcus neoformans,0.25 µg/mL
same,MIC80,Aspergillus fumigatus,16 µg/mL
same,MIC80,Trichophyton rubrum,0.0039 µg/mL
same,MIC80,[1],1 µg/mL
same,MIC80,Nannizzia gypsea,0.0156 µg/mL
CCCCCCC(=O)Nc1ccc(N2CCN(CC(O)(Cn3cncn3)c3ccc(F)cc3F)CC2)cc1 (racemic),MIC80,Candida albicans,0.00097 µg/mL
same,MIC80,Candida parapsilosis,0.0156 µg/mL
same,MIC80,Candida tropicalis,0.0156 µg/mL
same,MIC80,Cryptococcus neoformans,0.0625 µg/mL
same,MIC80,Aspergillus fumigatus,> 64 µg/mL
same,MIC80,Trichophyton rubrum,0.0039 µg/mL
same,MIC80,[1],0.0625 µg/mL
same,MIC80,Nannizzia gypsea,0.0039 µg/mL
CCCCCCCC(=O)Nc1ccc(N2CCN(CC(O)(Cn3cncn3)c3ccc(F)cc3F)CC2)cc1 (racemic),MIC80,Candida albicans,0.0156 µg/mL
same,MIC80,Candida parapsilosis,0.0625 µg/mL
same,MIC80,Candida tropicalis,0.0625 µg/mL
same,MIC80,Cryptococcus neoformans,0.0625 µg/mL
same,MIC80,Aspergillus fumigatus,1 µg/mL
same,MIC80,Trichophyton rubrum,0.0625 µg/mL
same,MIC80,[1],1 µg/mL
same,MIC80,Nannizzia gypsea,0.0156 µg/mL
CCCCCCCCCC(=O)Nc1ccc(N2CCN(CC(O)(Cn3cncn3)c3ccc(F)cc3F)CC2)cc1 (racemic),MIC80,Candida albicans,0.0156 µg/mL
same,MIC80,Candida parapsilosis,1 µg/mL
same,MIC80,Candida tropicalis,0.25 µg/mL
same,MIC80,Cryptococcus neoformans,0.0625 µg/mL
same,MIC80,Aspergillus fumigatus,1 µg/mL
same,MIC80,Trichophyton rubrum,0.0625 µg/mL
same,MIC80,[1],1 µg/mL
same,MIC80,Nannizzia gypsea,0.0156 µg/mL
CCCCCCCCCCCC(=O)Nc1ccc(N2CCN(CC(O)(Cn3cncn3)c3ccc(F)cc3F)CC2)cc1 (racemic),MIC80,Candida albicans,0.0625 µg/mL
same,MIC80,Candida parapsilosis,0.25 µg/mL
same,MIC80,Candida tropicalis,1 µg/mL
same,MIC80,Cryptococcus neoformans,0.0625 µg/mL
same,MIC80,Aspergillus fumigatus,1 µg/mL
same,MIC80,Trichophyton rubrum,0.0625 µg/mL
same,MIC80,[1],0.25 µg/mL
same,MIC80,Nannizzia gypsea,0.0156 µg/mL
CCCCCCCCCCCCCCCC(=O)Nc1ccc(N2CCN(CC(O)(Cn3cncn3)c3ccc(F)cc3F)CC2)cc1 (racemic),MIC80,Candida albicans,0.25 µg/mL
same,MIC80,Candida parapsilosis,1 µg/mL
same,MIC80,Candida tropicalis,1 µg/mL
same,MIC80,Cryptococcus neoformans,16 µg/mL
same,MIC80,Aspergillus fumigatus,> 64 µg/mL
same,MIC80,Trichophyton rubrum,0.25 µg/mL
same,MIC80,[1],4 µg/mL
same,MIC80,Nannizzia gypsea,0.25 µg/mL
CC(=O)Nc1ccc(N2CCN(CC(O)(Cn3cncn3)c3ccc(F)cc3F)CC2)c(F)c1 (racemic),MIC80,Candida albicans,0.0625 µg/mL
same,MIC80,Candida parapsilosis,0.0625 µg/mL
same,MIC80,Candida tropicalis,0.0625 µg/mL
same,MIC80,Cryptococcus neoformans,1 µg/mL
same,MIC80,Aspergillus fumigatus,4 µg/mL
same,MIC80,Trichophyton rubrum,0.25 µg/mL
same,MIC80,[1],0.25 µg/mL
same,MIC80,Nannizzia gypsea,1 µg/mL
O=C(CCl)Nc1ccc(N2CCN(CC(O)(Cn3cncn3)c3ccc(F)cc3F)CC2)c(F)c1 (racemic),MIC80,Candida albicans,0.0039 µg/mL
same,MIC80,Candida parapsilosis,0.0156 µg/mL
same,MIC80,Candida tropicalis,0.0156 µg/mL
same,MIC80,Cryptococcus neoformans,0.0625 µg/mL
same,MIC80,Aspergillus fumigatus,1 µg/mL
same,MIC80,Trichophyton rubrum,0.0625 µg/mL
same,MIC80,[1],0.0625 µg/mL
same,MIC80,Nannizzia gypsea,0.0156 µg/mL
